Values joined by “and” are separate entries in the source; they are usually repeats but may differ in a detail not shown here. Identical values can stand only once.
Columns and labels:
Fibroblast = test: Multiplex assay against human fibroblast; assay type: toxicity, cell-based; settings: number of replicates 2
Outline: (§1)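 Tubulin, mitochondrial-mass and membrane-permeability phenotypes are per cents of healthy-nucleus cells. Cells were gated by CellPathfinder machine learning into Hoechst high-intensity objects or normal cells, normal cells into healthy, pyknosed or fragmented nuclei, and pyknosed cells into mitotic or apoptotic. Before that, live cells stained at seeding with Hoechst33342, BioTracker Green Microtubule Cytoskeleton Dye, MitoTracker Red and Annexin V Alexa Fluor 680 were imaged on a CQ1 microscope at 37°C and 5% CO2 after compound addition.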

HEK-293T = test: Multiplex assay against HEK293T; assay type: toxicity, cell-based; settings: human, number of replicates 2; outline: as §1
[1] = 12 h, 1 µM, compound concentration 1 uM
[2] = 12 h, 10 µM, compound concentration 10 uM
[3] = 24 h, 1 µM, compound concentration 1 uM
[4] = 24 h, 10 µM, compound concentration 10 uM
[5] = 48 h, 1 µM, compound concentration 1 uM
[6] = 48 h, 10 µM, compound concentration 10 uM

With O=S(=O)(c1ccccc1)N(CC(F)(F)F)c1ccc(C(O)(C(F)(F)F)C(F)(F)F)cc1 [T091317] the “Population Apoptotic (%)” value (Fibroblast; [1]) was 45% and 27%, the “Population Fragmented Nuclei (%)” value (Fibroblast; [1]) was 13% and 11% and the “Population Healthy Nuclei (%)” value (Fibroblast; [1]) was 60% and 68%. For the same compound, the “Population Hoechst High Intensity Objects (%)” value (Fibroblast; [1]) was 0%, the “Population Membrane Permeable-Phenotype (%)” value (Fibroblast; [1]) was 8% and 10% and the “Population Mitochondria Different-Phenotype (%)” value (Fibroblast; [1]) was 1%. The “Population Mitotic Cells (%)” value (Fibroblast; [1]) was 54% and 72%, the “Population Normal (%)” value (Fibroblast; [1]) was 100% and the “Population Pyknosed Nuclei (%)” value (Fibroblast; [1]) was 25% and 20%. For the same compound, the “Population Tubulin-Different-Phenotype (%)” value (Fibroblast; [1]) was 28% and 21%, the “Total Cell Count” value (Fibroblast; [1]) was 135 and 214 and the “Population Apoptotic (%)” value (Fibroblast; [2]) was 33% and 30%. The “Population Fragmented Nuclei (%)” value (Fibroblast; [2]) was 14% and 12%, the “Population Healthy Nuclei (%)” value (Fibroblast; [2]) was 58% and 67% and the “Population Hoechst High Intensity Objects (%)” value (Fibroblast; [2]) was 0%. The “Population Membrane Permeable-Phenotype (%)” value (Fibroblast; [2]) was 6% and 8%, the “Population Mitochondria Different-Phenotype (%)” value (Fibroblast; [2]) was 1% and 4% and the “Population Mitotic Cells (%)” value (Fibroblast; [2]) was 66% and 69%. For the same compound, the “Population Normal (%)” value (Fibroblast; [2]) was 99% and 100%, the “Population Pyknosed Nuclei (%)” value (Fibroblast; [2]) was 28% and 19% and the “Population Tubulin-Different-Phenotype (%)” value (Fibroblast; [2]) was 40% and 34%. For the same compound, the “Total Cell Count” value (Fibroblast; [2]) was 151 and 132, the “Population Apoptotic (%)” value (Fibroblast; [3]) was 50% and 52% and the “Population Fragmented Nuclei (%)” value (Fibroblast; [3]) was 15% and 10%. The “Population Healthy Nuclei (%)” value (Fibroblast; [3]) was 54% and 57%, the “Population Hoechst High Intensity Objects (%)” value (Fibroblast; [3]) was 0% and the “Population Membrane Permeable-Phenotype (%)” value (Fibroblast; [3]) was 7% and 15%. For the same compound, the “Population Mitochondria Different-Phenotype (%)” value (Fibroblast; [3]) was 5% and 0%, the “Population Mitotic Cells (%)” value (Fibroblast; [3]) was 50% and 47% and the “Population Normal (%)” value (Fibroblast; [3]) was 100%. For the same compound, the “Population Pyknosed Nuclei (%)” value (Fibroblast; [3]) was 29% and 31%, the “Population Tubulin-Different-Phenotype (%)” value (Fibroblast; [3]) was 28% and 24% and the “Total Cell Count” value (Fibroblast; [3]) was 128 and 204. For the same compound, the “Population Apoptotic (%)” value (Fibroblast; [4]) was 63% and 37%, the “Population Fragmented Nuclei (%)” value (Fibroblast; [4]) was 16% and 18% and the “Population Healthy Nuclei (%)” value (Fibroblast; [4]) was 47% and 57%. The “Population Hoechst High Intensity Objects (%)” value (Fibroblast; [4]) was 0%, the “Population Membrane Permeable-Phenotype (%)” value (Fibroblast; [4]) was 8% and 17% and the “Population Mitochondria Different-Phenotype (%)” value (Fibroblast; [4]) was 7% and 4%. The “Population Mitotic Cells (%)” value (Fibroblast; [4]) was 36% and 62%, the “Population Normal (%)” value (Fibroblast; [4]) was 100% and 99% and the “Population Pyknosed Nuclei (%)” value (Fibroblast; [4]) was 35% and 24%. The “Population Tubulin-Different-Phenotype (%)” value (Fibroblast; [4]) was 65% and 56%, the “Total Cell Count” value (Fibroblast; [4]) was 145 and 143 and the “Population Apoptotic (%)” value (Fibroblast; [5]) was 75% and 69%. The “Population Fragmented Nuclei (%)” value (Fibroblast; [5]) was 10% and 13%, the “Population Healthy Nuclei (%)” value (Fibroblast; [5]) was 60% and 54% and the “Population Hoechst High Intensity Objects (%)” value (Fibroblast; [5]) was 0%. The “Population Membrane Permeable-Phenotype (%)” value (Fibroblast; [5]) was 15% and 14%, the “Population Mitochondria Different-Phenotype (%)” value (Fibroblast; [5]) was 0% and 2% and the “Population Mitotic Cells (%)” value (Fibroblast; [5]) was 24% and 30%. The “Population Normal (%)” value (Fibroblast; [5]) was 100% and 99%, the “Population Pyknosed Nuclei (%)” value (Fibroblast; [5]) was 28% and 31% and the “Population Tubulin-Different-Phenotype (%)” value (Fibroblast; [5]) was 32% and 24%. The “Total Cell Count” value (Fibroblast; [5]) was 128 and 175, the “Population Apoptotic (%)” value (Fibroblast; [6]) was 71% and 78% and the “Population Fragmented Nuclei (%)” value (Fibroblast; [6]) was 25% and 16%. The “Population Healthy Nuclei (%)” value (Fibroblast; [6]) was 46% and 54%, the “Population Hoechst High Intensity Objects (%)” value (Fibroblast; [6]) was 1% and 0% and the “Population Membrane Permeable-Phenotype (%)” value (Fibroblast; [6]) was 16% and 26%. The “Population Mitochondria Different-Phenotype (%)” value (Fibroblast; [6]) was 4%, the “Population Mitotic Cells (%)” value (Fibroblast; [6]) was 28% and 21% and the “Population Normal (%)” value (Fibroblast; [6]) was 98% and 99%. For the same compound, the “Population Pyknosed Nuclei (%)” value (Fibroblast; [6]) was 27% and 28%, the “Population Tubulin-Different-Phenotype (%)” value (Fibroblast; [6]) was 69% and 80% and the “Total Cell Count” value (Fibroblast; [6]) was 143 and 134. For the same compound, the “Population Apoptotic (%)” value (HEK-293T; [1]) was 40% and 48%, the “Population Fragmented Nuclei (%)” value (HEK-293T; [1]) was 4% and 3% and the “Population Healthy Nuclei (%)” value (HEK-293T; [1]) was 83% and 82%. The “Population Hoechst High Intensity Objects (%)” value (HEK-293T; [1]) was 7% and 5%, the “Population Membrane Permeable-Phenotype (%)” value (HEK-293T; [1]) was 3% and 4% and the “Population Mitochondria Different-Phenotype (%)” value (HEK-293T; [1]) was 15% and 22%. For the same compound, the “Population Mitotic Cells (%)” value (HEK-293T; [1]) was 59% and 51%, the “Population Normal (%)” value (HEK-293T; [1]) was 92% and 94% and the “Population Pyknosed Nuclei (%)” value (HEK-293T; [1]) was 11% and 14%. For the same compound, the “Population Tubulin-Different-Phenotype (%)” value (HEK-293T; [1]) was 56%, the “Total Cell Count” value (HEK-293T; [1]) was 740 and 522 and the “Population Apoptotic (%)” value (HEK-293T; [2]) was 57% and 54%. For the same compound, the “Population Fragmented Nuclei (%)” value (HEK-293T; [2]) was 3% and 5%, the “Population Healthy Nuclei (%)” value (HEK-293T; [2]) was 83% and 81% and the “Population Hoechst High Intensity Objects (%)” value (HEK-293T; [2]) was 10% and 15%. For the same compound, the “Population Membrane Permeable-Phenotype (%)” value (HEK-293T; [2]) was 4% and 3%, the “Population Mitochondria Different-Phenotype (%)” value (HEK-293T; [2]) was 49% and 42% and the “Population Mitotic Cells (%)” value (HEK-293T; [2]) was 42% and 45%. For the same compound, the “Population Normal (%)” value (HEK-293T; [2]) was 89% and 84%, the “Population Pyknosed Nuclei (%)” value (HEK-293T; [2]) was 12% and the “Population Tubulin-Different-Phenotype (%)” value (HEK-293T; [2]) was 86% and 81%. For the same compound, the “Total Cell Count” value (HEK-293T; [2]) was 426 and 429, the “Population Apoptotic (%)” value (HEK-293T; [3]) was 39% and 56% and the “Population Fragmented Nuclei (%)” value (HEK-293T; [3]) was 8% and 4%. For the same compound, the “Population Healthy Nuclei (%)” value (HEK-293T; [3]) was 83% and 85%.

Source: ChEMBL document CHEMBL5303300, “EUbOPEN Chemogenomics Library - Multiplex” (2023)
